Compound activity deposited in PubChem by Broad Institute.
Hits are enriched below; roughly 3.5% of the tested compounds scored in any of these assays.
Cneo AK release: causes C. neoformans cell lysis | adenylate kinase release luminescence, 4 h; normalised: neutral wells 0, clomiphene wells 100 | lysis activity, % at 15 µM | 0.2% of 360,000 active | AID 651654;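 active = mean lysis activity across replicates of at least 80%, whatever share of replicates individually reach that level; inactive = mean lysis activity below 80%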
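read-out = cell lysis signal | test system = log-phase Cryptococcus neoformans yeast cells | input = cells at 5 × 10^6 per mL | medium = fresh YPD growth medium | signal = luminescent adenylate kinase detection reagent | timing = 4 h at 37 °C static, read 1 h later | dosing = single dose | controls = Clomiphene as positive lysis control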
PGC1a acetyl inh: modulators of PGC1a acetylation; inhibition, % at 15.6 µM; AID 651687; 0.17% of 350,000 active; U2OS PGC1a acetylation, AlphaScreen anti-acetyl-lysine; with virally co-expressed GCN5 acetyltransferase;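 active = every replicate shows inhibition of at least 40%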
FGF22 binding: shifts melting point of recombinant human FGF22. Q9HCT0. recombinant FGF22 thermal shift, SYPRO orange fluorescence; percent of sucrose octasulfate shift, DMSO zero. activity (Tm shift, normalised), % at 9.99 µM. 1.5% of 340,000 active. AID 651658;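 active = mean Tm shift, scaled 0 neutral to 100 positive control, at about 1.3% or above, every replicate too, limit read from the data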
rRNA inh HTS: inhibits bacterial ribosomal RNA function over humanized ribosomes; E. coli WT GFP vs humanized-ribosome RFP mutants, fluorescence, 24 h; stronger effect = lower value; DMSO median 0, no signal -100; GFP signal change (wild-type ribosome), % (test concentration not listed); 1.6% of 350,000 active; AID 720706;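 active = significant combined selectivity score with lowered wild-type GFP, culture density cut under 30%, mutant RFP and density less affected; inactive = any of these conditions unmet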
Env fusion inh: inhibitors of HIV Env-mediated cell fusion; HeLa-JRFL Env/CEM21 cell fusion, luciferase; inhibition, % at 12.3 µM; 1.1% of 360,000 active;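 active = mean replicate inhibition score of at least 50 and every replicate individually at or above 50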
ERAP1 HTS inh: inhibitors of human ERAP1 aminopeptidase; recombinant ERAP1, Leu-AMC fluorescence, 60 min; inhibition, % at 10.7 µM; 0.15% of 340,000 active; AID 652197;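 active = mean replicate inhibition of at least 30%, or all replicates individually reaching that 30% level; inactive = mean below 30% and not every replicate reaching it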
Target sequence (Q9NZ08 whole entry, looked up): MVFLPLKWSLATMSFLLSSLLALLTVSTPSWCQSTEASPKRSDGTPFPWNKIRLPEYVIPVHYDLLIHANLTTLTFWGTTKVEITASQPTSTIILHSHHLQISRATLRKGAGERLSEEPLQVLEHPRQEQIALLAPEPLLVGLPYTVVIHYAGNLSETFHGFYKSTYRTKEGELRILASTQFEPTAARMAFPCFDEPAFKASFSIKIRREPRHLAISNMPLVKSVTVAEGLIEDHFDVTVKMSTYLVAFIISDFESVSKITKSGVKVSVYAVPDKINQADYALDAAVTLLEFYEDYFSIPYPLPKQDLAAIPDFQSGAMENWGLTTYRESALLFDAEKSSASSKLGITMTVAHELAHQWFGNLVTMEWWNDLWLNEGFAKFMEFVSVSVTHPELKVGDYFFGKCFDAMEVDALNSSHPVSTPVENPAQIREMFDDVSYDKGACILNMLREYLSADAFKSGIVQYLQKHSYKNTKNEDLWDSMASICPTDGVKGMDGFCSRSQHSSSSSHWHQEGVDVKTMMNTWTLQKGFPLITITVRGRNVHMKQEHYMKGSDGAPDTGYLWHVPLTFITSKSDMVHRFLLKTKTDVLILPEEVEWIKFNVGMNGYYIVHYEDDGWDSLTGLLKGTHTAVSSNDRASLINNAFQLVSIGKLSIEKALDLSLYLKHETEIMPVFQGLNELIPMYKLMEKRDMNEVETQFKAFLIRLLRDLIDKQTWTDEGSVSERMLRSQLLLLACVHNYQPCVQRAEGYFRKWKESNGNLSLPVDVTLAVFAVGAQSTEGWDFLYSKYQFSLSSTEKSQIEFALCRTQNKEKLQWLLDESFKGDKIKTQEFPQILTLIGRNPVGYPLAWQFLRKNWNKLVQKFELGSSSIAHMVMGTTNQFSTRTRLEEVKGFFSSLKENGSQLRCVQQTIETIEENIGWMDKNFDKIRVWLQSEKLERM
Numbers stand for hits; [ ] = another dose, or the depositor's remark.

O=C(c1ccc2ncsc2c1)N1CCN(c2ccccc2Cl)CC1 was read as Cneo AK release inactive, PGC1a acetyl inh inactive, FGF22 binding inactive, rRNA inh HTS inactive, Env fusion inh inactive and ERAP1 HTS inh inactive.
For Cc1ccc(NC(=O)C2CCN(c3cnccn3)CC2)cc1 the results were PGC1a acetyl inh inactive, FGF22 binding inactive, rRNA inh HTS inactive, Env fusion inh inactive and ERAP1 HTS inh inactive.
`CN(C)/C=C(/C(=O)c1ccc(Cl)cc1)S(C)(=O)=O` gave FGF22 binding inactive, rRNA inh HTS inactive, Env fusion inh inactive and ERAP1 HTS inh inactive.
For CCCCOP(=O)(c1ccc(N(C)C)cc1)C(O)c1c(Cl)cccc1Cl (stereo unspecified) the results were Cneo AK release inactive, PGC1a acetyl inh inactive, FGF22 binding inactive, rRNA inh HTS inactive, Env fusion inh 59 and ERAP1 HTS inh inactive.
`O=C(NCc1nc(-c2ccc(C(F)(F)F)cc2)no1)Nc1ccc(F)cc1F` gave Cneo AK release inactive, PGC1a acetyl inh inactive, FGF22 binding inactive, rRNA inh HTS inactive and Env fusion inh inactive.
Screening COc1cccc2c1C(=O)c1c(O)c3c(c(O)c1C2=O)CC(O)(C(=O)CO)CC3OC1CC(N(C)C)C(O)C(C)O1 (stereo unspecified) returned PGC1a acetyl inh inactive, FGF22 binding inactive, rRNA inh HTS inactive, Env fusion inh 59 and ERAP1 HTS inh inactive.
For Cc1nn(C)cc1C(C(=O)NC1CCCCC1)N(CCc1ccccc1)C(=O)c1cnccn1 (stereo unspecified) the results were FGF22 binding 43, rRNA inh HTS inactive, Env fusion inh inactive and ERAP1 HTS inh inactive.
COc1ccc(C2=CC(=O)C[C@H](c3ccc(F)cc3)C2)c(F)c1F was read as Cneo AK release inactive, PGC1a acetyl inh inactive, FGF22 binding inactive, rRNA inh HTS inactive, Env fusion inh inactive and ERAP1 HTS inh inactive.
`CN(C(=O)CSc1nc2c(c(=O)[nH]1)CCCC2)C1CCCCC1` gave PGC1a acetyl inh inactive, FGF22 binding inactive, rRNA inh HTS -15 and ERAP1 HTS inh inactive.
CCc1ccc(-c2nc(CSCC(=O)NC3CC3)c(C)o2)cc1 was read as Cneo AK release inactive, FGF22 binding inactive, rRNA inh HTS inactive, Env fusion inh inactive and ERAP1 HTS inh inactive.
COc1ccc(S(=O)(=O)N[C@@H]2C=C[C@H](CC(=O)N3CCC(Cc4ccccc4)CC3)O[C@@H]2CO)cc1 was read as Cneo AK release inactive, PGC1a acetyl inh inactive, FGF22 binding inactive, rRNA inh HTS inactive, Env fusion inh 63.4[16.7 µM] and ERAP1 HTS inh inactive.
CC(=O)OCC(=O)Nc1ccc(Br)c(C)c1 was read as FGF22 binding 43.2, rRNA inh HTS inactive, Env fusion inh inactive and ERAP1 HTS inh inactive.
CCOC(=O)c1[nH]c2ccccc2c1NC(=O)NC(C)C was read as Cneo AK release inactive, PGC1a acetyl inh inactive, FGF22 binding inactive, rRNA inh HTS inactive, Env fusion inh inactive and ERAP1 HTS inh inactive.
COc1cccc(-c2nn(-c3ccccc3)cc2/C=C\C(=O)c2cccs2)c1 was read as Cneo AK release inactive and PGC1a acetyl inh inactive.
For Cc1ccc(SCc2cn3c(C)csc3n2)cc1 the results were Cneo AK release inactive, PGC1a acetyl inh inactive, FGF22 binding inactive, rRNA inh HTS -51 and ERAP1 HTS inh inactive.
Screening COc1ccccc1OC(C)C(=O)Nc1nc(-c2ccc(S(=O)(=O)N3CCOCC3)cc2)cs1 (stereo unspecified) returned Cneo AK release inactive, PGC1a acetyl inh inactive and Env fusion inh 60.
Screening Cc1cc(N/N=C/c2ccccc2)nc(NCc2ccccc2)n1 returned Cneo AK release inactive, FGF22 binding inactive, rRNA inh HTS -35, Env fusion inh inactive and ERAP1 HTS inh inactive.
For c1ccc(-c2csc(N3CCSCC3)n2)cc1 the results were PGC1a acetyl inh inactive, FGF22 binding inactive, rRNA inh HTS inactive, Env fusion inh inactive and ERAP1 HTS inh inactive.
Cc1cc(C)c(S(=O)(=O)N2CCN=C2c2ccccc2)cc1C was read as Cneo AK release inactive, PGC1a acetyl inh inactive and Env fusion inh 81.5.
`Cc1c(Cl)cccc1NC(=S)N1CCN(S(=O)(=O)c2cccs2)CC1` gave PGC1a acetyl inh inactive, FGF22 binding inactive, rRNA inh HTS inactive, Env fusion inh inactive and ERAP1 HTS inh inactive.
COc1ccc(CCn2c(C)cc(C(=O)CSc3nc(N)cc(=O)[nH]3)c2C)cc1 was read as Cneo AK release inactive, PGC1a acetyl inh inactive and Env fusion inh 69.8.
For CCN=C1SC(C(=O)Nc2cccc(Cl)c2)CC(=O)N1CC (stereo unspecified) the results were FGF22 binding inactive, rRNA inh HTS inactive, Env fusion inh inactive and ERAP1 HTS inh inactive.
O=C(NCc1cccs1)c1ccc(N2CCCCC2)nc1 was read as Cneo AK release inactive, PGC1a acetyl inh inactive and Env fusion inh inactive.
`Cn1cc(/C=C2\SC(=O)N(c3ccccc3)C2=O)c2ccccc21` gave Cneo AK release inactive and Env fusion inh inactive.
C#CCOCCOCCOCCNc1nc(N2CCOCC2)nc(N2CCN(C(=O)[C@H](CCCN=C(N)N)n3cc(C(N)[C@@H](C)CC)nn3)CC2)n1 (stereo partly specified) was read as Cneo AK release inactive, PGC1a acetyl inh inactive, FGF22 binding 15.3, rRNA inh HTS inactive, Env fusion inh inactive and ERAP1 HTS inh inactive.
Screening O=C(NCc1ccco1)c1cccs1 returned Cneo AK release inactive and PGC1a acetyl inh inactive.
`CN=C1SC(CC(=O)Nc2ccccc2F)C(=O)N1/N=C/c1ccc(O)c(OC)c1` (stereo unspecified) gave FGF22 binding inactive, rRNA inh HTS inactive, Env fusion inh inactive and ERAP1 HTS inh inactive.
For COc1ccc(N(CC(=O)NCc2ccco2)S(=O)(=O)c2ccccc2)cc1 the results were FGF22 binding 43, rRNA inh HTS inactive, Env fusion inh inactive and ERAP1 HTS inh inactive.
